# Reference: ChEMBL document CHEMBL2311478, “Macrolactonolides: a novel class of anti-inflammatory compounds” (Bioorg Med Chem, 2013)
# Activity calls are given as the source filed them. No cut-off for these calls is given here.
# Columns and labels:
# [1] = system: PBMC; test: Antiinflammatory activity in human PBMC assessed as inhibition of PHA-induced MCP-1 production after 24 hrs; assay type: functional, cell-based
# Summary of the method: (§1)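 Thawed cryopreserved human PBMCs were preincubated 1 h at 37 °C, 5% CO2, then exposed to test compound for 1 h before LPS, anti-CD3 or PHA stimulation. Supernatants were collected at 6, 24 or 48 h according to each cytokine's peak, and cytokines quantified by Luminex multiplex bead assay. 10-point titration starting at 20 µM, in duplicate, with constant DMSO. Parallel Alamar Blue cytotoxicity check under 48 h PHA.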
# [2] = molecular target: T1, Glucocorticoid receptor (Homo sapiens, UniProt P04150); test: Displacement of [3H]-dexamethasone human glucocorticoid receptor alpha expressed in 293 MSR cells after 60 mins by scintillation counting; assay type: cell-based
# T1 sequence (P04150 whole entry): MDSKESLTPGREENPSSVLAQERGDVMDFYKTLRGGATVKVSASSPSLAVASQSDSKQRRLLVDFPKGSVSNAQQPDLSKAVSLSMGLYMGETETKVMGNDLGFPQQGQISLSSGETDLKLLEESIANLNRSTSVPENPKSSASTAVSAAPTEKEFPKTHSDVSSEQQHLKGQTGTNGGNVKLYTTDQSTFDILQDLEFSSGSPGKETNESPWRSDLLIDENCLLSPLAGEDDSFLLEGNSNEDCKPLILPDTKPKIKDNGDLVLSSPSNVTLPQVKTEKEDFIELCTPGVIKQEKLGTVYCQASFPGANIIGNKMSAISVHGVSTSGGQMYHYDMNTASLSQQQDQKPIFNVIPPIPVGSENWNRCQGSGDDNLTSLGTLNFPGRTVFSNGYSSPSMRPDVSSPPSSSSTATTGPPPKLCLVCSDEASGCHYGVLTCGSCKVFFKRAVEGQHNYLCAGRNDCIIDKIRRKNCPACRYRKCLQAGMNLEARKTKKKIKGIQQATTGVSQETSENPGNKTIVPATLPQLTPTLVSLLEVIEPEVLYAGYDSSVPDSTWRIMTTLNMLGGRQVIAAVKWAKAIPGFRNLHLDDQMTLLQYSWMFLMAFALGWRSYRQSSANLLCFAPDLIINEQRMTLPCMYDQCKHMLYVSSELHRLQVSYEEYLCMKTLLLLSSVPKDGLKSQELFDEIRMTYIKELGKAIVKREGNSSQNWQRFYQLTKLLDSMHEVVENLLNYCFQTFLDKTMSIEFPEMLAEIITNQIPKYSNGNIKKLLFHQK
# [3] = system: Streptococcus pneumoniae; test: Antibacterial activity against efflux mediated macrolide-resistant Streptococcus pneumoniae Ci137 by broth microdilution method; assay type: functional
# Summary of the method: (§2)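 MICs by CLSI broth microdilution with double dilutions, except that Streptococcus medium used 5% horse serum in place of lysed blood. Bacteria were pre-grown on Columbia agar with 5% sheep blood (streptococci) or Mueller–Hinton agar (staphylococci).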
# [4] = system: Rattus norvegicus; test: Antiinflammatory activity against ovalbumin-induced airway allergic Brown-Norway rat model assessed as decrease of eosinophil peroxidase activity in bronchoalveolar lavage fluid at 32 mg/kg administered intranasally as dry powder measured on day 29 after ovalbumin challenge; assay type: functional, Lung; design: scale not given: the % may be the effect or the level left
# [5] = system: PBMC; test: Antiinflammatory activity in human PBMC assessed as inhibition of PHA-induced MIP1alpha production after 6 hrs; assay type: functional, cell-based; summary of the method: as §1
# [6] = system: PBMC; test: Antiinflammatory activity in human PBMC assessed as inhibition of anti-CD3-induced IL-1beta production after 48 hrs; assay type: functional, cell-based; summary of the method: as §1
# [7] = system: PBMC; test: Antiinflammatory activity in human PBMC assessed as inhibition of PHA-induced IFNgamma production after 24 hrs; assay type: functional, cell-based; summary of the method: as §1
# [8] = Tmax in Balb/c mouse lung at 2 mg/kg, administered intranasally; assay type: ADME, organism-based; design: dose 2 mg/kg; conditions: inhaled or intranasal
# Summary of the method: (§3)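 Male Balb/c mice (21–25 g) dosed intranasally with freshly prepared formulation in 1% DMSO plus 0.125% CMC. Terminal bleeding and lung collection from 5 min to 72 h. K2EDTA blood taken as blood aliquots or spun for plasma. Lung homogenised 1:5 in water. Samples were protein-precipitated with acetonitrile/methanol (2:1) plus roxithromycin internal standard and quantified by LC–MS/MS. LLOQ 0.5 ng/mL (blood/plasma) and 2.5 ng/mL (lung).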
# [9] = system: PBMC; test: Antiinflammatory activity in human PBMC assessed as inhibition of PHA-induced IL-13 production after 24 hrs; assay type: functional, cell-based; summary of the method: as §1
# [10] = system: PBMC; test: Antiinflammatory activity in human PBMC assessed as inhibition of LPS-induced TNFalpha production after 6 hrs; assay type: functional, cell-based; summary of the method: as §1
# [11] = system: PBMC; test: Antiinflammatory activity in human PBMC assessed as inhibition of PHA-induced IL-4 production after 24 hrs; assay type: functional, cell-based; summary of the method: as §1
# [12] = system: PBMC; test: Antiinflammatory activity in human PBMC assessed as inhibition of PHA-induced IL-6 production after 6 hrs; assay type: functional, cell-based; summary of the method: as §1
# [13] = system: Rattus norvegicus; test: Antiinflammatory activity against ovalbumin-induced airway allergic Brown-Norway rat model assessed as decrease of total cell in bronchoalveolar lavage fluid at 32 mg/kg administered intranasally as dry powder measured on day 29 after ovalbumin challenge (reference value: 53.1%); assay type: functional, Lung; design: scale not given: the % may be the effect or the level left
# [14] = system: PBMC; test: Antiinflammatory activity in human PBMC assessed as inhibition of PHA-induced IL-2 production after 48 hrs; assay type: functional, cell-based; summary of the method: as §1
# [15] = system: Rattus norvegicus; test: Antiinflammatory activity against ovalbumin-induced airway allergic Brown-Norway rat model assessed as decrease of neutrophils in bronchoalveolar lavage fluid at 32 mg/kg administered intranasally as dry powder measured on day 29 after ovalbumin challenge; assay type: functional, organism-based; design: dose 32 mg/kg
# Summary of the method: (§4)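 Brown-Norway rats sensitised by OVA injection on day 1, boosted on days 14 and 20. Treatment with 32 mg/kg or air control on day 27, followed 1 h later by 60 min OVA inhalation challenge. BAL cells differentiated about 48 h post-challenge (day 29). Comparison was against a sensitised, challenged, untreated group. Mean + SD, n = 10, Dunnett test.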
# [16] = AUC (0 to infinity) in Balb/c mouse blood at 2 mg/kg, administered intranasally; assay type: ADME, organism-based; design: time infinity, dose 2 mg/kg, route nasal; conditions: whole blood, inhaled or intranasal; summary of the method: as §3
# [17] = system: Streptococcus pyogenes; test: Antibacterial activity against inducible-resistant to macrolide, licosamide and streptogramin Streptococcus pyogenes Finland 11 by broth microdilution method; assay type: functional; summary of the method: as §2
# [18] = system: Rattus norvegicus; test: Antiinflammatory activity against ovalbumin-induced airway allergic Brown-Norway rat model assessed as decrease of eosinophil peroxidase activity in bronchoalveolar lavage fluid at 11 mg/kg administered intranasally as dry powder measured on day 29 after ovalbumin challenge; assay type: functional, Lung; design: scale not given: the % may be the effect or the level left
# [19] = Half life in Balb/c mouse plasma at 2 mg/kg, administered intranasally; assay type: ADME, organism-based; design: dose 2 mg/kg; conditions: inhaled or intranasal; summary of the method: as §3
# [20] = system: Escherichia coli; test: Antibacterial activity against Escherichia coli ATCC 25922 by broth microdilution method; assay type: functional
# Summary of the method: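 CLSI broth microdilution with double dilutions in 96-well plates. For streptococci, 5% horse serum replaced lysed blood in the medium. Inocula were grown on Columbia agar with 5% sheep blood for streptococci, Mueller–Hinton chocolate agar for H. influenzae, and Mueller–Hinton agar for staphylococci. Read-out is MIC in mg/L.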
# [21] = molecular target: T1, Glucocorticoid receptor; test: Binding affinity to glucocorticoid receptor (unknown origin) by fluorescence polarization competitive binding assay
# [22] = Cmax in Balb/c mouse plasma at 2 mg/kg, administered intranasally; assay type: ADME, organism-based; design: route nasal, dose 2 mg/kg; conditions: inhaled or intranasal; summary of the method: as §3
# [23] = Cmax in Balb/c mouse lung at 2 mg/kg, administered intranasally; assay type: ADME, organism-based; design: dose 2 mg/kg, route nasal; conditions: inhaled or intranasal; summary of the method: as §3
# [24] = AUC (0 to infinity) in Balb/c mouse plasma at 2 mg/kg, administered intranasally; assay type: ADME, organism-based; design: time infinity, route nasal, dose 2 mg/kg; conditions: inhaled or intranasal; summary of the method: as §3
# [25] = system: Rattus norvegicus; test: Antiinflammatory activity against ovalbumin-induced airway allergic Brown-Norway rat model assessed as decrease of macrophages in bronchoalveolar lavage fluid at 32 mg/kg administered intranasally as dry powder measured on day 29 after ovalbumin challenge; assay type: functional, organism-based; design: dose 32 mg/kg; conditions: Lung; summary of the method: as §4
smiles,measurement,setting,value
CC[C@H]1OC(=O)[C@H](C)[C@@H](O[C@H]2C[C@@](C)(OC)[C@@H](O)[C@H](C)O2)[C@H](C)[C@@H](O[C@@H]2O[C@H](C)C[C@H](N(C)C)[C@H]2O)[C@](C)(O)C[C@@H](C)CN(CCCNC(=O)[C@H]2[C@H](C)C[C@H]3[C@@H]4CCC5=CC(=O)C=C[C@]5(C)[C@@]4(F)[C@@H](O)C[C@@]32C)[C@H](C)[C@@H](O)[C@]1(C)O,EC50,[1],19 µM
same,EC50,[2],0.43 µM
same,MIC,[3],32 µg/mL
same,Activity,[4],50%
same,EC50,[5],2.63 µM
same,EC50,[6],0.03 µM
same,EC50,[7],0.067 µM
same,Tmax,[8],4.8 min
same,EC50,[9],0.42 µM
same,EC50,[10],3 µM
same,EC50,[11],0.21 µM
same,EC50,[12],4.03 µM
same,Activity,[13],43.6%
same,EC50,[14],> 20 µM
same,Activity,[15],Active
same,AUC(0-inf),[16],181 ng·h/mL
same,MIC,[17],32 µg/mL
same,Activity,[18],12%
same,half-life,[19],54 min
same,MIC,[20],> 64 µg/mL
same,EC50,[21],4.16 µM
same,Cmax,[22],223 ng/mL
same,Cmax,[23],2410 ng/mL
same,AUC(0-inf),[24],181 ng·h/mL
same,Activity,[25],Active
